Screens (PubChem)
Sampled rows, rich in hits. Any-hit rate of the full collection: about 1.4%.
TDP2 inh – blocks human TDP2 phosphodiesterase activity; O95551; recombinant TDP2, T5PNP hydrolysis, p-nitrophenol absorbance 415 nm; inhibition, % at 12.8 µM; 0.34% of 370,000 active; AID 720702;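 active = inhibition above the mean of all tested compounds plus 3 SD, set per campaign, cut at about 25% in these data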;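 also: 0% = DMSO with enzyme and 100% = buffer with substrate but no TDP2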
Target sequence (O95551 whole entry, looked up): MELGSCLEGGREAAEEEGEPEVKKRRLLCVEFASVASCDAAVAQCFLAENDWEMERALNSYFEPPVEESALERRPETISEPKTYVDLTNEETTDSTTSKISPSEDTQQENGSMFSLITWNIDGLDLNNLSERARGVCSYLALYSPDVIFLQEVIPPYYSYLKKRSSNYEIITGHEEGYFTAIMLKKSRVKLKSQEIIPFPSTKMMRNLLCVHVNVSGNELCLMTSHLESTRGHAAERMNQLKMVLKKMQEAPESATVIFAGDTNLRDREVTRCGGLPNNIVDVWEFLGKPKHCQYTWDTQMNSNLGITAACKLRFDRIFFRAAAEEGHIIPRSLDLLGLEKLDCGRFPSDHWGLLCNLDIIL
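System: recombinant human TDP2 / Amount: 120 nM TDP2 per well / Also added: 5 mM T5PNP chromogenic substrate / Doses: 12.8 µM single point, 1% DMSO / Incubation: 2 h at 37 °C / Detection: p-Nitrophenol epi absorbance / Evaluation: % inhibition relative to enzyme-containing and enzyme-free wells / Repeats: singlicate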
GSTO1 counter – GSTO1 inhibition, counter-screen for RBBP9 inhibitors; 1.1% of 300,000 active; inhibition, % at 5.96 µM; recombinant GSTO1, activity-based probe fluorescence polarization; P78417;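 active = inhibition above the campaign mean inhibition plus 3 SD, cut at about 35% in these data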;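 also: 0% = GSTO1-1 with DMSO and 100% = wells lacking GSTO1-1 enzyme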
Target sequence (P78417 whole entry, looked up): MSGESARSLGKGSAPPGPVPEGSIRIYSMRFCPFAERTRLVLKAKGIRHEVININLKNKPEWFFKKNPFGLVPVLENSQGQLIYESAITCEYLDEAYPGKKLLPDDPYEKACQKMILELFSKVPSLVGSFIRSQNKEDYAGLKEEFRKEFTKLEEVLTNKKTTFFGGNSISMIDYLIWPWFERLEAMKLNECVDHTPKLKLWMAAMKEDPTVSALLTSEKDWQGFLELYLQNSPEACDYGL
PAD4 inh – inhibitors of human PAD4. Q9UM07. recombinant PAD4, RCA probe fluorescence polarization. inhibition, % at 6.36 µM. 0.41% of 330,000 active. AID 485272;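 active = percent inhibition above a cutoff equal to the mean of all tested compounds plus 3 SD, cut at about 15% in these data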;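 also: 0% = PAD4 with RCA probe and DMSO and 100% = probe without PAD4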
CTSL1 counter – cathepsin L1 inhibition, PFM18AAP counter-screen. 0.49% of 300,000 active. AID 1906. inhibition, % at 5.96 µM. recombinant F. hepatica cathepsin L1, Z-Leu-Arg-MCA fluorescence;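 active = inhibition above the mean of all tested compounds plus 3 SD, set per screening campaign, cut at about 17% in these data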;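 also: 0% = plate median of test compound wells and 100% = 1 µM Z-Phe-Ala-diazomethylketone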
GSTO1 confirm – GSTO1 (human) inhibition, confirmation; shares compounds with GSTO1 counter; recombinant GSTO1, probe fluorescence polarization; inhibition, % at 5.96 µM; 54% of 2,400 active; AID 2176;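 active = inhibition above the primary screen's cutoff, its mean inhibition plus 3 SD, cut at about 35% in these data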;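 also: loss of polarization as inhibitors block binding of rhodamine sulfonate ester activity probe; 0% = GSTO1 with DMSO and 100% = wells lacking GSTO1 enzyme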
Starred values were filed as active, the others as inactive; · = no result given.

SMILES	TDP2 inh	GSTO1 counter	PAD4 inh	CTSL1 counter	GSTO1 confirm
O=C(CN1CCCC1)N/N=C/c1c(O)ccc2ccccc12	-8.3	38.2*	-12.0	1.0	5.5
COc1ccc(Cc2c(-c3cccc(Br)c3)nc3c(C)cc(Br)cn23)c(C)c1	3.8	·	·	·	·
CN(C)c1ccc(N=Cc2nc(-c3ccccc3)oc2OC(=O)c2cccc(Cl)c2)cc1	1.5	1.8	1.3	9.8	·
C=C1c2cccc(O)c2C(O)=C2C(=O)[C@]3(O)C(O)=C(C(N)=O)C(=O)[C@@H](N(C)C)[C@@H]3[C@@H](O)[C@H]12	21.7	63.2*	-9.7	-0.5	70.0*
Cc1ccc(NC(=O)c2ccc(=O)n(CC(=O)Nc3ccccc3)n2)cc1	-11.0	-9.2	-1.9	-4.0	·
O=c1c2cc([N+](=O)[O-])cc([N+](=O)[O-])c2[nH]n1-c1ccccc1	-17.9	10.6	-3.6	1.6	·
Cc1ccc(-c2nc(C3CCCN(S(=O)(=O)c4cccs4)C3)no2)cc1 (stereo unspecified)	3.4	·	·	·	·
O=C(N/N=C/c1ccc(O)c(O)c1)c1cccc(S(=O)(=O)N2CCCC2)c1	-5.3	67.2*	5.6	5.0	4.2
Oc1ccc(/C=N/Nc2ccnc3cc(Cl)ccc23)cc1O	-8.1	38.0*	-4.3	-3.4	7.5
COc1cc(-c2ccc(NC(C)=O)c(OC)c2)ccc1NC(C)=O	4.3	6.2	-1.1	-2.4	·
O=C(Nc1cccc2ccccc12)OC[C@@H]1CSCCS(=O)(=O)N1	-5.2	·	·	·	·
Cc1ccc(S(=O)(=O)N2CCN(CC(=O)N/N=C\c3ccc(O)c(O)c3)CC2)cc1	-12.4	45.9*	2.3	5.7	2.8
Cc1ccc(C(=O)CSc2nnnn2C(C)C)c(C)c1	4.0	39.4*	-1.6	-1.3	37.5*
CC1=NN(c2ccc(C)cc2C)C(=O)C1C(c1ccccc1)C1C(=O)N(c2ccc(C)cc2C)N=C1C (stereo unspecified)	·	44.0*	12.9	-7.7	9.2
COc1ccc(NC(=O)CSCc2cc(=O)n3nc(C4CC4)sc3n2)cc1	7.2	37.5*	1.1	-1.4	17.5
CC(=O)NN1C(=O)/C(=C/c2ccc(Br)o2)SC1=S	2.8	64.4*	-31.7	-0.9	77.7*
C/C(C=NNC(=O)CSc1nc2ccccc2n1C)=C\c1ccccc1	0.3	·	·	·	·
O=CN/C=C/c1cc(O)ccc1O	5.6	71.6*	2.2	0.3	7.5
O=C1c2cc(CO)cc(O)c2C(=O)c2c(O[C@@H]3OC(CO)[C@@H](O)[C@@H](O)[C@@H]3O)cccc21 (stereo partly specified)	-13.1	7.0	1.5	-0.9	·
CC(=O)c1c(C)nc(-c2ccc(Cl)cc2)nc1N=CN(C)C	-13.3	38.2*	-3.8	1.8	15.7
Cc1[nH]c2ccccc2c1CC(=O)Nc1ccc(Nc2cccnc2)c(-c2cc(C(F)(F)F)cc(C(F)(F)F)c2)c1	4.5	·	·	·	·
COC(=O)[C@H]1C[C@@]2(n3ccc4ccccc43)c3ccccc3N[C@H]2N1	7.8	·	·	·	·
Cc1nn(Cc2ccc(Cl)cc2Cl)c(C)c1NC(=O)CCl	-4.3	96.5*	-4.2	12.8	97.1*
CC(C)N1CCCCC(NC(=O)COCc2ccccc2)C1=O (stereo unspecified)	14.0	·	·	·	·
O=C1C(Nc2ccccc2)=C(NS(=O)(=O)c2ccccc2)C(=O)c2ccccc21	7.6	2.5	-4.2	2.5	·
SMILES	TDP2 inh	GSTO1 counter	PAD4 inh	CTSL1 counter	GSTO1 confirm
COc1ccccc1C(=O)NC1CCCCN(Cc2cccc(Cl)c2)C1=O (stereo unspecified)	1.7	·	·	·	·
C[C@@H](CO)N(CCc1cn(Cc2ccccc2)nn1)S(=O)(=O)c1ccccc1Br	7.4	·	·	·	·
COCCn1cnnc1SCC(=O)c1ccc(S(=O)(=O)N2CCCC2)cc1	3.1	60.8*	-6.6	-4.2	60.8*
CCN(CC)c1ccc(N=C2C(=O)Nc3ccccc32)cc1	4.8	85.0*	13.2	-2.9	4.5
COC(=O)CC1C(=O)NC2CCCCC2N1C(=O)CCl (stereo unspecified)	6.8	54.0*	3.6	11.6	79.0*
COc1ccc(NC(=O)NCCC2=CCCCC2)cc1	3.9	64.4*	0.0	-3.0	10.2
COCCn1cnnc1SCC(=O)Nc1sc2c(c1C#N)CCC2	4.5	·	-1.4	·	·
O=C(N/N=C/c1c(O)ccc2ccccc12)C(=O)N1CCCC1	-4.5	·	·	·	·
Nc1scc2c(C(=O)N/N=C/c3ccc(Cl)cc3)nn(-c3ccccc3)c(=O)c12	24.2	44.7*	-2.2	33.5*	0.9
CCCCCCNC(=O)C1CSCCS(=O)(=O)N1Cc1ccc(F)cc1 (stereo unspecified)	2.9	·	·	·	·
CC(=O)NN1C(=O)/C(=C\c2ccc(Br)o2)SC1=S	4.6	69.3*	-32.6	-0.7	78.5*
CC1(C)CC(=O)C(C=Nc2ccc(O)cc2)=C(O)C1	2.2	38.2*	-0.5	0.1	4.3
O=C(c1cccc(C(F)(F)F)c1)N1CC[C@H]2[C@H](CCCN2Cc2ccc(F)cc2)C1	-4.7	·	·	·	·
O=C(CNC(=O)c1ccco1)N/N=C/c1cc(Br)ccc1O	3.5	1.9	1.3	-0.5	·
Cc1ccc(C(=O)Nc2nnc(CC(=O)N/N=C/c3ccc(O)c(O)c3)s2)cc1	0.8	38.1*	-12.0	9.4	30.6
Cc1cc(N)ccc1N1CCCC1	·	72.6*	28.4*	-1.2	6.2
N#CCC[C@H]1CC[C@]2(CCCN(C(=O)c3ccno3)C2)O1	-7.0	·	·	·	·
COc1cccc(-c2[nH]nc3c2C(c2ccsc2)C(C#N)=C(N)O3)c1 (stereo unspecified)	12.3	50.8*	6.4	4.5	33.5
Cc1ccc(N(NC(=O)C(O)(c2ccccc2)c2ccccc2)C(=O)CCl)cc1	-12.2	82.3*	7.3	81.3*	92.2*
Oc1ccc(/C=N/Nc2cc(N3CCCC3)nc(N3CCCC3)n2)cc1O	-3.7	46.5*	1.1	0.1	78.9*
CCOC(=O)c1c(C)[nH]c(C)c1C(=O)COC(=O)c1cccc(S(=O)(=O)NC)c1	-2.3	40.2*	-4.1	-2.5	21.9
CSc1nc(NCc2ccco2)c2sc3nc(C(C)C)c4c(c3c2n1)CC(C)(C)OC4	3.3	-2.8	1.6	-3.6	·
O=S(=O)(c1ccc(Cl)cc1)c1cc(O)ccc1O	-1.3	61.2*	-0.6	-2.6	2.4
CCCN1C(=S)c2ccccc2C1c1ccccc1 (stereo unspecified)	10.1	60.1*	3.2	-3.2	1.3
COc1cc(OC)cc(-c2nc(-c3ccccc3OC)no2)c1	-0.5	52.5*	3.1	-3.0	6.1
O=C(NCCN1CCOCC1)c1ccc2c(c1)N(Cc1ccc(Cl)cc1)C(=O)CS2	-2.9	-4.7	3.4	-1.0	·
Oc1cccc(O)c1O	·	61.6*	-3.5	-4.0	6.8
O=C(CCc1ccc(O)c(O)c1)N/N=C/c1ccc2c(c1)OCO2	11.8	43.8*	3.9	2.1	11.5
Cc1nc(SCC(=O)O)c2oc3ccccc3c2n1	-0.2	1.5	-2.3	-0.5	·
